# Assay outcomes as filed in PubChem BioAssay.
# Compounds with a hit are over-represented: about 3.8% of the library has one in this group of screens.
# KCNQ1 inh: blocks the human KCNQ1 potassium channel; P51787; CHO-K1 KCNQ1, FluxOR thallium flux fluorescence; active compounds read high; B-score at 10 µM; 1.3% of 310,000 active; AID 2642;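 active means compounds whose thallium flux B-score, printed positive for inhibition, exceeds three library SD while starting fluorescence stays within three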;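 further: channel opened by potassium depolarization with thallium stimulus after 20 min compound exposure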
# Kir21 inh: blocks the mouse Kir2.1 inward-rectifier potassium channel; P35561; HEK293-Kir2.1, FluxOR thallium flux fluorescence; active compounds read low; B-score at 10 µM; 0.85% of 310,000 active;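 active means fluorescence ratio B-score at or below minus 3 SD of library scores, with starting-brightness B-score within 2 SD, cut at about -4.2 in these data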;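 further: channel flux triggered by added potassium and thallium sulfate stimulus; B-score of peak minus minimum fluorescence over baseline after thallium stimulus; more negative B-score means stronger Kir2.1 block with less thallium influx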
# Target sequence (P35561 whole entry, looked up): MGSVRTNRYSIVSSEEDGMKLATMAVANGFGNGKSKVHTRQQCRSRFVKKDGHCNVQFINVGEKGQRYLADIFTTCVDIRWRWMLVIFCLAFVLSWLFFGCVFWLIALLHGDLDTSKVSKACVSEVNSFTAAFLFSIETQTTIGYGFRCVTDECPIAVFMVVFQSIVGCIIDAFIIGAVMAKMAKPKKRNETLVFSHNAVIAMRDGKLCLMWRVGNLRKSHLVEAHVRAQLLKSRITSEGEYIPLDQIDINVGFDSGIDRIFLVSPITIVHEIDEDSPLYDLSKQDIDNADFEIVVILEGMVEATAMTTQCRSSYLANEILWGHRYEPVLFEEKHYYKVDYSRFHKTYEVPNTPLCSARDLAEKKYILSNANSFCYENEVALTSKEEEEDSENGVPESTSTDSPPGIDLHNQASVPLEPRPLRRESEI
# KCNQ1 act: potentiators or activators of human KCNQ1 potassium channel. 0.35% of 310,000 active. P51787. AID 2648. B-score at 10 µM. CHO-K1 KCNQ1, thallium flux FluxOR fluorescence; active compounds read high;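 active means fluorescence ratio B-score, a plate-corrected score, at least three library SD, with initial intensity B-score within 5 SD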
#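 System: Stable KCNQ1 CHO-K1 line | Incubation: 90 min dye loading and 20 min compound exposure, both at room temperature | Measure: Ratio B score | Medium: Assay buffer for compound exposure, DMSO matched across wells | Compound dosing: Single-concentration screen | Probe or stimulus: K+/Tl+ depolarizing stimulus | Measured by: Kinetic FluxOR fluorescence, 10 s baseline plus 110 s post-stimulus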
# KCNK9 inh: human KCNK9 channel inhibition; Q9NPC2; HEK293 KCNK9, FluxOR thallium flux fluorescence; active compounds read low; B-score at 10 µM; 1.2% of 310,000 active;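 active means ratio B-score over 3 SD below the library mean, with starting fluorescence within 5 SD of its mean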;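 further: negative B-score means less thallium flux so channel inhibition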
# KCNK3 block: human KCNK3 channel inhibition, primary screen. CHO-KCNK3 thallium flux, FluxOR fluorescence; active compounds read low. B-score at 10 µM. 0.84% of 340,000 active. AID 602410;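 active means B-score under library mean minus 4 SD, starting fluorescence ratio at most library mean plus 5 SD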;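 further: more negative B-score means stronger inhibition of thallium flux through KCNK3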
# hERG protect: hERG (human) protection from proarrhythmic block; 0.51% of 310,000 active; AID 1511; activation (rescue from dofetilide block), less the hit threshold, % at 10 µM; CHO-hERG, FluxOR thallium flux, dofetilide IC70 present;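 active means activation above the mean of controls blocked by dofetilide plus 5 SD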;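 further: thallium influx through hERG after potassium depolarization seen as dye fluorescence rise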
# * = called active by the depositor; i = inactive; . = no result shown.
SMILES,KCNQ1 inh,Kir21 inh,KCNQ1 act,KCNK9 inh,KCNK3 block,hERG protect
COc1cc(Nc2c3ccccc3nc3ccccc23)cc(OC)c1OC,i,0.58,i,i,i,-7
CCCc1sc(N)nc1-c1ccc(Cl)cc1,i,-4.3*,i,i,i,-6
Cc1ccc(NC(=O)N(Cc2cccs2)Cc2cc3cc4c(cc3[nH]c2=O)OCO4)cc1,i,0.04,i,i,.,-12
COc1ccc(CNC(=O)c2ccc(N3CCOCC3)c([N+](=O)[O-])c2)cc1,i,-4.9*,i,i,i,-2
O=S(=O)(c1ccc(F)cc1)n1ccc(-c2cccc(OCc3ccc(Cl)cc3Cl)c2)n1,i,1.3,i,i,i,-11
Cc1ccc(-c2cc3cccc[n+]3cc2-c2ccc(C)cc2)cc1,8*,-12*,i,i,i,-29
Cc1c(Cl)cccc1NC(=S)N1CCCN(Cc2ccc(F)cc2)C1,i,-6.2*,i,i,i,-7
Cc1c(C(=O)N2CCCCC2)nn(-c2ccc(Cl)cc2)c(=O)c1C#N,i,-1,i,i,i,-10
CCOC(=O)c1cc(-c2ccc(F)cc2)n(CCC(=O)NC2CCN(Cc3ccccc3)CC2)c1C,i,-4.6*,i,i,i,-12
O=C1CCC(c2ccc(-n3ccnc3)cc2)=NN1,i,-0.73,33*,i,i,-6
COc1ccc(OC)c(S(=O)(=O)Nc2ccc(O)c3ccccc23)c1,i,1.2,i,i,i,11*
COc1ccccc1OCC(=O)Nc1cc(S(=O)(=O)N2CCOCC2)ccc1N1CCCCC1,.,.,.,.,i,.
COc1cc(C(=S)N2CCN(C(c3ccccc3)c3ccccc3)CC2)cc(OC)c1O,i,0.19,i,i,i,-5
NC1=C(O)C(=O)C(c2ccccc2)O1 (stereo not given),i,0.13,i,i,i,0
COc1ccc2nc(N3C(=O)/C(=C/c4ccccc4)NC3=S)sc2c1,i,0.8,62*,i,i,63*
O=C1c2[nH]nc(-c3ccccc3O)c2C(c2ccc(F)cc2)N1Cc1ccco1 (stereo not given),6*,-0.32,i,i,i,-21
Cn1c(NCc2ccc(Cl)cc2)nc2ccccc21,i,-9.6*,i,i,i,-9
Cc1cc(C(=O)CSc2nc3ccccc3c(=O)n2C)c(C)n1Cc1ccc2c(c1)OCO2,i,-0.05,i,-7.9*,i,-26
CN(Cc1ccccc1)CC1C2CCC(C2)C1O (stereo not given),.,.,.,.,i,.
CC[C@@H](C)[C@H](CN[C@H](CNC)C(C)C)NC[C@@H](C)c1ccc(CC(C)C)cc1,8*,-8.8*,i,i,i,-29
O=C(Nc1cccc(Cl)c1)Nc1csc([N+](=O)[O-])c1,i,-1.1,i,i,i,-12
CN1C(=O)c2cccc3c(N(C)C)ccc(c23)C1=O,6*,-2.7,i,i,i,-16
CC[C@@H](C(=O)[C@@H](C)[C@@H](O)[C@H](C)CCc1ccc(C)c(O)c1C(=O)O)[C@H]1O[C@](CC)([C@H]2CC[C@](O)(CC)[C@H](C)O2)C[C@@H]1C,i,-1.4,76*,i,i,65*
CNC(=S)NC1(C)CCS(=O)(=O)C1 (stereo not given),i,0.05,i,i,i,-6
CN1CCN(c2nc(-c3cccs3)nc3ccccc23)CC1,i,0.45,i,i,i,-12
SMILES,KCNQ1 inh,Kir21 inh,KCNQ1 act,KCNK9 inh,KCNK3 block,hERG protect
CCC1(CC)Cc2ccccc2C2=C(C(=O)N3CCCCC3)C(=O)C(=O)N21,i,0.53,i,i,i,-4
CC(=O)/C=C\c1cn(-c2ncc(C(F)(F)F)cc2Cl)c2ccccc12,6*,1.3,i,i,i,-10
CCC(C)Sc1cc(-c2nc3ccccn3c2NC2CCCCC2)ccc1OC (stereo not given),8*,0.25,i,i,i,-12
CCC(=O)NC1=C(Cl)C(=O)C(NC(=O)CC)=C(Cl)C1=O,.,.,.,.,-11*,.
COc1ccc(-c2cc(-c3nc4ccccn4c3NCc3ccccc3)ccc2OC)cc1,.,.,.,.,-8.7*,.
Cc1nnc(NC(=O)CSc2nnnn2Cc2ccccc2)s1,i,0.93,i,i,i,-1
CN1CCN(NC(=O)c2ccc(COc3ccccc3Br)o2)CC1,i,-0.02,i,i,i,-7
CCC(CCC(=O)Nc1ccc(S(N)(=O)=O)cc1)C(=O)O (stereo not given),i,-0.89,i,i,i,5.1*
COc1ccc(C(=O)NCC(=O)OCC(=O)Nc2sccc2C#N)cc1OC,i,0.03,i,i,i,-9
C=CCOc1ccc(C2OC34CCCCC3C(C#N)(C#N)C2(C#N)C(=N)O4)cc1 (stereo not given),i,0.05,i,i,i,5.6*
CC(=O)N1CCN=C1SCc1ccc(Cl)cc1,i,0.89,i,i,i,1
COc1ccccc1NC(=O)c1cc(S(=O)(=O)N2CCCC2)cn1C,i,0.01,i,i,i,-9
O=C(CSc1nnc2ccc(-c3ccccc3)nn12)NCC1CCCO1 (stereo not given),i,0.03,i,i,i,-8
C#CCNC(=O)C1=C[C@H](C)C[C@H](OCc2ccc(CO)cc2)O1,i,-1.4,i,i,i,-10
CCc1nc(CN2CCN(Cc3ccc(F)c(F)c3)C(CCO)C2)c(C)[nH]1 (stereo not given),i,0.8,i,i,i,-8
O=C(NC(=S)Nc1cccc(C(F)(F)F)c1)c1csnn1,i,2.7,63*,i,i,54*
COC(=O)CNC(c1ccccc1)c1cc(Br)ccc1NS(=O)(=O)c1ccc(C)cc1 (stereo not given),i,1.3,i,-7.4*,i,-13
CCCSC1=C(C#N)C(c2cccs2)C(C(=O)Nc2ccccc2)=C(C)N1 (stereo not given),12*,-2.3,i,i,i,-14
CC1C/C(=C/c2cccs2)C(=O)/C(=C/c2cccs2)C1 (stereo not given),i,-0.07,i,-7.4*,i,-16
O=c1c2sc3ccccc3c2[nH]c(=S)n1CCN1CCOCC1,i,-1.3,i,i,i,-5
COc1cccc(CN(C)C(=O)c2sccc2-c2ccccc2)c1OC,i,-3.6,i,i,i,-9
CCc1cc2c(=O)c(-c3ccc4c(c3)OCCO4)coc2cc1OS(C)(=O)=O,6*,-0.71,i,i,i,-12
